The test system of the assay is HEK293T G6PC promoter luciferase with RORa, 20 h. The assay is described as follows: G6PC promoter luciferase repression by compounds – cell-based, luminescence, single concentration, counter-screen for RORA inverse agonist project, late-stage follow-up (AID 463144). To be noted: at 10 µM; hits give low values. The gist of the method:
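System: HEK293T cells expressing full-length RORa, SRC-2 coactivator, G6PC-promoter luciferase | Compound dosing: Single nominal dose of 10 µM per compound | Schedule: 20 h compound treatment | Measured by: Reporter luminescence | Read-out basis: Average fold change versus vehicle wells | Benchmarks: DMSO-only vehicle cells as reference | Repeats: n of 6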

Drawing on PubChem BioAssay AID463144 (The Scripps Research Institute Molecular Screening Center, 2010), this text covers fold change for one molecule.

`O=S(=O)(Nc1ccc(C(O)(C(F)(F)F)C(F)(F)F)cc1)c1cccs1`: the fold change is 0.64.
